Out of some 340,000 compounds screened, about 3,000 (0.88%) were called active. The list comes from a sample in which actives are over-represented; it also holds similar structures and randomly drawn compounds. Unmarked numbers belong to inactive results.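 How the source made its calls: active means inhibition above about 50% at 20 µM (limit read from the data); inactive means the rest.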
target: Carboxy-terminal domain RNA polymerase II polypeptide A small phosphatase 1 (Homo sapiens) (UniProt Q9GZU7); assay: Scp-1 phosphatase inhibitors, primary screen, biochemical, colorimetric, uHTS (AID 493091); settings: Recombinant Scp1, phosphopeptide, malachite green phosphate absorbance; at 20 µM; active compounds read high;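 further: plate controls were DMSO wells with enzyme for no effect and wells lacking enzyme for full effect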
Summary of the method: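 Test system: SCP-1 phosphatase catalytic domain, residues 76-261; measured by: colorimetric phosphate reagent with accelerator and stabiliser, absorbance at 630 nm; timing: enzyme reaction 45 min at room temperature, colour 5 min, stabilisation 30 min; also added: Phosphorylated 17-residue peptide substrate; compound dosing: one concentration, 20 µM, with 1.0% DMSO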

Chain of Carboxy-terminal domain RNA polymerase II polypeptide A small phosphatase 1 (Homo sapiens) (Q9GZU7 76-261 limits assumed): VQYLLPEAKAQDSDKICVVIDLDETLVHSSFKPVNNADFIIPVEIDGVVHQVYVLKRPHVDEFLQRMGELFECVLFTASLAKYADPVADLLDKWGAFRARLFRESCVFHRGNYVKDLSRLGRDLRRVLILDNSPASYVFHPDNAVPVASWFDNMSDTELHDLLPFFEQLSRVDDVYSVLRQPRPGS

SMILES | inhibition
COCCNC(=S)N1CCN(C)CC1 | -7.43%
CS(=O)(=O)N(CC(=O)NCc1ccco1)c1ccc2c(c1)OCO2 | 17.7%
CN(c1ccccc1)S(=O)(=O)c1ccc(Cl)c(C(=O)OCC(N)=O)c1 | -10.7%
CC1CCN(c2ccc(C(=O)Nc3nnc(C4CC4)s3)cc2[N+](=O)[O-])CC1 | -0.75%
COc1ccccc1N1CCN(C(=O)c2cc(=O)c3cc(C)cc(C)c3o2)CC1 | -7.13%
COc1ccc(CCNS(=O)(=O)c2cn(C)nc2C)cc1 | 0.34%
O=C1NC(c2ccccc2)Cc2ccncc21 (centres undefined) | 5.3%
CCCc1nc(-c2cc3cc(C)ccc3[nH]c2=O)no1 | 65.2% (active)
COCCN(C(=S)Nc1cccc(Cl)c1C)C(C)c1ccco1 (centres undefined) | -5.75%
O=C(Cn1nnc(-c2ccc3c(c2)OCO3)n1)NCc1ccco1 | 60.1% (active)
O=C(Nc1nc(-c2ccco2)c(-c2ccco2)s1)c1ccco1 | -3.82%
Cc1noc(C)c1-c1ccc2ncnc(NC(C)c3ccco3)c2c1 (centres undefined) | 8.09%
CCC(C)NC(=O)N[C@@H](CCSC)C(=O)O (some centres undefined) | -4.53%
CSc1ccc(/C=N/NC(=O)c2cccc(Cl)c2)cc1 | 63.9% (active)
Cc1ccc(N2C(=O)N3[C@@H]4c5ccccc5OC[C@@H]4[C@@H](c4ccccc4)[C@@]3(C)C2=O)cc1 | -17.6%
CS(=O)(=O)NCc1ccc(C(=O)NCc2ccccc2)cc1 | -6.79%
O=C(c1ccc(F)cc1)N1CCCC(C(=O)N2CCCCC2)C1 (centres undefined) | -6.52%
Cc1ccc(C(=O)O)cc1-c1ccc(/C=C2\SC(=O)N(CC(=O)Nc3ccc4c(c3)OCO4)C2=O)o1 | 94.1% (active)
O=c1ccc2c(-c3ccccc3S(=O)(=O)O)c3ccc(O)c(O)c3oc-2c1O | 64.1% (active)
c1ccc(CSc2nnc(-c3ccco3)c(-c3ccco3)n2)cc1 | 79.2% (active)
O=C(c1ccccc1)c1ccc(C(=O)N2CCN(c3ccccc3)CC2)cc1 | 0.99%
CCCNC(=O)CCc1c(C)nc2c(c(C)nn2-c2ccccc2)c1C | -19%
COc1ccc(N2CCN(C(=O)CSc3nc4cc(OC)c(OC)cc4cc3C#N)CC2)cc1 | 67.5% (active)
CCOC(=O)C1=C(C)c2ccccc2OC1(C)C(=O)OCC (centres undefined) | 70.1% (active)

SMILES | inhibition
O=C(Oc1ccc2c(c1)CCC2)N1CCOCC1 | -4.77%
Cc1noc(C)c1NC(=O)Nc1ccc2c(c1)C(=O)N([C@H](C)CO)C[C@H](C)[C@@H](CN(C)C(=O)Nc1ccc(C(F)(F)F)cc1)O2 | 50.3% (active)
CC(=O)Nc1ccc(S(=O)(=O)NC(C)C(=O)OCCOc2ccc(F)cc2)cc1 (centres undefined) | -7.64%
CC1C(=O)NC(=O)C1c1ccccc1 (centres undefined) | -3.27%
CC(C)OCC(O)CN1CCN(C(c2ccccc2)c2ccccc2)CC1 (centres undefined) | -1.8%
CCOC(=O)C1=C(C)c2ccccc2OC1C(=O)OCC (centres undefined) | -1.33%
CC(Oc1ccc(-c2ccccc2)c(F)c1)c1ccn(S(=O)(=O)c2cccc3ccccc23)n1 (centres undefined) | -13.9%
NC(=O)C1=C[C@H](c2csc3ccccc23)C[C@H](OCc2ccc(CO)cc2)O1 | -0.48%
COc1ccc(NC(=O)CN(C)C(=O)/C=C/c2cn(Cc3ccccc3)nc2-c2cccnc2)cc1 | 97.8% (active)
CSc1nnc(SCc2nc3sc(C(=O)O)c(C)c3c(=O)[nH]2)s1 | 74% (active)
C=CCn1c(=S)[nH]c2nc3c(cc2c1=O)COC(C)(C)C3 | -8.72%
O=C(CN1CCN(S(=O)(=O)/C=C/c2ccccc2)CC1)NC(=O)NCc1ccco1 | 52.3% (active)
Cc1ccc(OCCC(=O)OCC(=O)N2c3ccccc3NC(=O)C2(C)C)cc1 | 3.3%
COc1ccc(CC(=O)N2N=C(C)CC2(O)C(F)(F)F)cc1 (centres undefined) | -2.15%
O=C1c2ccccc2S(=O)(=O)N1Cc1c(F)cccc1Cl | -6.43%
CC(C)C(O)C1CCN(Cc2nc(Cc3ccccc3Cl)no2)CC1 (centres undefined) | -2.82%
NS(=O)(=O)c1cccc(NC(=O)CSc2nc3ccccc3n2-c2ccccc2)c1 | -22.7%
O=C(CNC(=O)c1cc2c(s1)CCC2)Nc1ccccc1Br | -7%
CCC(C)OC(=O)C(C)Oc1ccc(-c2ccccc2)cc1 (centres undefined) | 0.19%
CN(c1ccccc1)S(=O)(=O)c1cccc(C(=O)NNC(=O)c2ccncc2)c1 | -6.19%
O=C(CSc1nnc(N2CCOCC2)n1-c1cccc(F)c1)N1CCN(c2ccccn2)CC1 | -3.89%
O=C(COc1ccc(Cl)cc1)Nc1ccccc1CO | -5.63%
COc1ccc2[nH]c(C(=O)N3CCN(C)CC3)c(C)c2c1 | -4.55%
Cc1ccc(CN2CCN(c3ccccc3Cl)CC2)o1 | 51% (active)

SMILES | inhibition
NC(=O)c1nsc(C(=O)N(CCCN2CCOCC2)C(C(=O)NC2CCCCC2)c2ccc(Cl)cc2)c1N (centres undefined) | -5.84%
Cc1ccc(S(=O)(=O)CCC(=O)OCC(=O)NCCc2ccc(S(N)(=O)=O)cc2)cc1 | -5.47%
Cc1nn(CCOc2ccc(Br)cc2)c(C)c1[N+](=O)[O-] | -14.1%
CC1(C)CCc2nc(SCc3ccccc3)c(C#N)cc2C1 | -11.5%
CCc1ccc(C2C(C#N)=C(N)N(N3CCOCC3)C3=C2C(=O)CC(C)(C)C3)s1 (centres undefined) | 8.56%
COc1cc(C2C3=C(CCCC3=O)OC3=C2C(=O)CCC3)ccc1OCC(=O)Nc1ccccc1 | 4.63%
Clc1ccccc1CSc1nnc(-c2ccco2)c(-c2ccco2)n1 | 76.5% (active)
O=S(=O)(NC(=S)Nc1ccccc1)c1ccc(F)cc1 | -7.43%
CCOc1ccc2nc(N(CCCN(C)C)C(=O)c3ccc(C(=O)c4ccccc4)cc3)sc2c1 | 65% (active)
Cc1ccc(COC(=O)CN2C(=O)NC3(CCCC3)C2=O)cc1 | -2.24%
CCN(C(=O)COc1ccc(C(=O)c2ccccc2)cc1)c1ccccc1 | -3.83%
Cc1ccc(N2C(=O)CC(Nc3cccc4ccccc34)C2=O)cc1 (centres undefined) | -3.84%
CCOc1ccc(Nc2nc(Cc3nnc(SCC(=O)NC4CCCC4)n3C)cs2)cc1 | -5.22%
O=C(Nc1ccc(Cl)cc1)C1c2cccc[n+]2CC(=O)N1Cc1ccc2c(c1)OCO2 (centres undefined) | 39.5%
Cc1nnc(SCc2cccc(Cl)c2)n(N)c1=O | -7.11%
CC1CC(C)CN(CCOc2cccc3ccccc23)C1 (centres undefined) | -2.45%
Cc1cc(NC(=O)[C@H](C)NC(=O)c2ccco2)ccc1Br | -11%
O=CN1CCN(C(=O)c2ccc3c(c2)OCO3)CC1 | -4.58%
CCOc1cc(C2/C(=C(/O)c3ccc(S(=O)(=O)N4CCCCC4)cc3)C(=O)C(=O)N2CCOC)ccc1O (centres undefined) | 1.05%
COc1ccc(/C=C/C2=CC(C)(C)NC(=S)N2)c(OC)c1 | -2.22%
O=C(CCC(=O)N/N=C/c1ccc(Br)o1)N/N=C/c1ccc(Br)o1 | 55% (active)
CCOC(=O)C1(S(=O)(=O)c2ccc(Cl)cc2)CCN(Cc2ccccc2)CC1 | -6.96%
COc1ccc(Cc2nnc(SCC(=O)Nc3ccc(C)c(Cl)c3)[nH]c2=O)cc1 | 48%
COc1ccc(CNC(=O)COc2cccnc2[N+](=O)[O-])cc1 | -6.82%

SMILES | inhibition
COc1ccc(/C(O)=C2/C(=O)C(=O)N(CC3CCCO3)C2c2ccc(OC)c(OC)c2)cc1 (centres undefined) | -4.81%
Cc1ccnc(NS(=O)(=O)c2ccc(NC(=O)c3oc4ccccc4c3C)cc2)n1 | -7.13%
Cc1nn(Cc2ccccc2)c(C)c1C(=O)NCCN1C(=O)S/C(=C\c2ccc(F)cc2)C1=O | -5.22%
O=C(Nc1cccnc1)c1cc([N+](=O)[O-])ccc1Cl | -5.04%
Cc1c(CCC(=O)O)c(=O)oc2c(C)c(OCc3ccccc3Cl)ccc12 | 97.5% (active)
COc1ccccc1CN1CCNC(=O)C1CC(=O)N(C)CC1CCOCC1 (centres undefined) | -2.19%
C[n+]1ccc(C(=O)NCc2ccccc2)cc1 | 92.7% (active)
CC(=O)N1CCN(C(=O)c2cc(-c3ccc(C)o3)nc3ccccc23)CC1 | -8.9%
CC1CCN(C(=O)COC(=O)CCC(=O)c2cccs2)CC1 | 0.96%
CC1CCN(c2ccc(S(=O)(=O)Nc3cc(C(=O)O)cc(C(=O)O)c3)cc2[N+](=O)[O-])CC1 | 54.5% (active)
CCNC(=S)NNC(=O)c1ccc2ncccc2c1 | -9.05%
O=C(COC(=O)c1ccco1)NCc1ccc(Cl)cc1 | -4.57%
COc1cnn(-c2ccc([N+](=O)[O-])cc2)c(=O)c1Cl | -3.84%
S=C(NCc1ccc2c(c1)OCO2)NCc1ccco1 | -10.4%
Cc1ccc(CCNC(=O)c2ccc3nc4ccccc4c(=O)n3c2)cc1 | 60.3% (active)
CC1CN(S(=O)(=O)c2ccccc2)C(C)CN1S(=O)(=O)c1ccccc1 (centres undefined) | 15.5%
CCc1ccc(NC(=O)CS(=O)CC(=O)N2CCN(c3ccccc3F)CC2)cc1 (centres undefined) | -3.07%
COc1cccc(NC(=O)Cn2cnc3sc(C)c(S(=O)(=O)N4CCN(C)CC4)c3c2=O)c1 | -1.94%
CC(C)NC(=O)C(c1ccc(F)cc1)N(C(=O)CCC(=O)Nc1ccccn1)c1ccccc1F (centres undefined) | -5.49%
COc1ccc(NC2CCCN(C(=O)c3ccncc3)C2)cc1 (centres undefined) | 3.08%
CCc1nnc(SCc2cccc(F)c2)nc1CC | -10.3%
CS(=O)(=O)C1=NN2C(=N)/C(=C\c3ccc(OCCOc4ccccc4)cc3)C(=O)N=C2S1 | 50.3% (active)

Reference: PubChem BioAssay AID493091 (Sanford-Burnham Center for Chemical Genomics, 2011)
